Measurements: ChEMBL document CHEMBL4033712, “Synthesis and biological evaluation of new C-12(α/β)-(N-) sulfamoyl-phenylamino-14-deoxy-andrographolide derivatives as potent anti-cancer agents” (Bioorg Med Chem Lett, 2017)

Legend:
Format in all cases: functional
OVCAR-8 = assay: Anticancer activity against human OVCAR8 cells assessed as cell growth at 10 uM after 48 hrs by sulforhodamine B assay relative to control; conditions: OVCAR-8, 48 h, read-out: Activity
Outline: (§1)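 Single-dose NCI-60 panel screen: compound added at 10 µM and the culture incubated 48 h. The end point was read by protein staining with sulforhodamine B. The value is percent growth of treated cells relative to untreated control cells, reported as a mean graph across the panel.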

UACC-62 = assay: Anticancer activity against human UACC62 cells assessed as cell growth at 10 uM after 48 hrs by sulforhodamine B assay relative to control; conditions: UACC-62, 48 h, read-out: Activity
Outline: (§2)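 NCI-60 single-dose screen: compound added at 10 µM, cultures incubated 48 h. End point by sulforhodamine B protein-binding dye. Value reported as percent growth of treated cells relative to untreated control cells.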

HL-60(TB) = assay: Anticancer activity against human HL-60(TB) cells assessed as cell growth at 10 uM after 48 hrs by sulforhodamine B assay relative to control; conditions: HL-60, 48 h, read-out: Activity
Outline: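 NCI-60 human tumour panel single-dose screen: cells exposed to 10 µM compound for 48 h. Growth end point read with sulforhodamine B protein-binding dye. Expressed as percent growth of treated cells versus untreated control cells.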

OVCAR-3 = assay: Anticancer activity against human OVCAR3 cells assessed as cell growth at 10 uM after 48 hrs by sulforhodamine B assay relative to control; conditions: OVCAR-3, 48 h, read-out: Activity; outline: as §1
EKVX = assay: Growth inhibition of human EKVX cells incubated for 48 hrs by sulforhodamine B assay; conditions: for CC50: read-out: LC50 (the source's name)
Outline: (§3)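 NCI-60 five-dose screen at 0.01, 0.1, 1, 10 and 100 µM, 48 h incubation, sulforhodamine B end point. GI50 (50% decrease in net growth), TGI (total growth inhibition) and LC50 (net 50% loss of initial cells) taken from log concentration versus % growth inhibition curves.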

OVCAR-4 = assay: Anticancer activity against human OVCAR4 cells assessed as cell growth at 10 uM after 48 hrs by sulforhodamine B assay relative to control; conditions: OVCAR-4, 48 h, read-out: Activity; outline: as §1
SF-268 = assay: Anticancer activity against human SF268 cells assessed as cell growth at 10 uM after 48 hrs by sulforhodamine B assay relative to control; conditions: SF-268, 48 h, read-out: Activity; outline: as §1
HCT-15 = assay: Anticancer activity against human HCT15 cells assessed as cell growth at 10 uM after 48 hrs by sulforhodamine B assay relative to control; conditions: HCT-15, 48 h, read-out: Activity; outline: as §1
HCC 2998 = assay: Anticancer activity against human HCC2998 cells assessed as cell growth at 10 uM after 48 hrs by sulforhodamine B assay relative to control; conditions: HCC 2998, 48 h, read-out: Activity; outline: as §1
NCI-H460 = assay: Anticancer activity against human NCI-H460 cells assessed as cell growth at 10 uM after 48 hrs by sulforhodamine B assay relative to control; conditions: NCI-H460, 48 h, read-out: Activity; outline: as §1
786-0 [1] = assay: Growth inhibition of human 786-0 cells incubated for 48 hrs by sulforhodamine B assay; conditions: 786-0, 48 h; outline: as §3
SK-MEL-2 = assay: Anticancer activity against human SK-MEL-2 cells assessed as cell growth at 10 uM after 48 hrs by sulforhodamine B assay relative to control; conditions: SK-MEL-2, 48 h, read-out: Activity; outline: as §1
NCI/ADR-RES = assay: Anticancer activity against human NCI/ADR-RES cells assessed as cell growth at 10 uM after 48 hrs by sulforhodamine B assay relative to control; conditions: read-out: Activity; outline: as §1
K562 [2] = assay: Anticancer activity against human K562 cells assessed as cell growth at 10 uM after 48 hrs by sulforhodamine B assay relative to control; conditions: K562, 48 h, read-out: Activity; outline: as §1
T47D = assay: Anticancer activity against human T47D cells assessed as cell growth at 10 uM after 48 hrs by sulforhodamine B assay relative to control; conditions: read-out: Activity; outline: as §2
A498 = assay: Anticancer activity against human A498 cells assessed as cell growth at 10 uM after 48 hrs by sulforhodamine B assay relative to control; conditions: A498, 48 h, read-out: Activity; outline: as §1
SR = assay: Anticancer activity against human SR cells assessed as cell growth at 10 uM after 48 hrs by sulforhodamine B assay relative to control; conditions: read-out: Activity; outline: as §2
UO-31 = assay: Anticancer activity against human UO31 cells assessed as cell growth at 10 uM after 48 hrs by sulforhodamine B assay relative to control; conditions: UO-31, 48 h, read-out: Activity; outline: as §2
MOLT-4 = assay: Anticancer activity against human MOLT4 cells assessed as cell growth at 10 uM after 48 hrs by sulforhodamine B assay relative to control; conditions: MOLT-4, 48 h, read-out: Activity; outline: as §1
Hs-578T = assay: Anticancer activity against human Hs 578T cells assessed as cell growth at 10 uM after 48 hrs by sulforhodamine B assay relative to control; conditions: read-out: Activity; outline: as §1
CCRF-CEM = assay: Anticancer activity against human CCRF-CEM cells assessed as cell growth at 10 uM after 48 hrs by sulforhodamine B assay relative to control; conditions: read-out: Activity; outline: as §1
K562 [3] = assay: Growth inhibition of human K562 cells incubated for 48 hrs by sulforhodamine B assay; conditions: K562, 48 h; for CC50: read-out: LC50 (the source's name); outline: as §3
ACHN = assay: Anticancer activity against human ACHN cells assessed as cell growth at 10 uM after 48 hrs by sulforhodamine B assay relative to control; conditions: read-out: Activity; outline: as §1
UACC-257 = assay: Anticancer activity against human UACC257 cells assessed as cell growth at 10 uM after 48 hrs by sulforhodamine B assay relative to control; conditions: UACC-257, 48 h, read-out: Activity; outline: as §2
BT-549 = assay: Anticancer activity against human BT549 cells assessed as cell growth at 10 uM after 48 hrs by sulforhodamine B assay relative to control; conditions: BT-549, 48 h, read-out: Activity; outline: as §1
SNB-75 = assay: Anticancer activity against human SNB75 cells assessed as cell growth at 10 uM after 48 hrs by sulforhodamine B assay relative to control; conditions: SNB-75, 48 h, read-out: Activity; outline: as §2
SK-OV-3 = assay: Anticancer activity against human SKOV3 cells assessed as cell growth at 10 uM after 48 hrs by sulforhodamine B assay relative to control; conditions: SK-OV-3, 48 h, read-out: Activity; outline: as §1
TK-10 = assay: Anticancer activity against human TK10 cells assessed as cell growth at 10 uM after 48 hrs by sulforhodamine B assay relative to control; conditions: TK-10, 48 h, read-out: Activity; outline: as §2
786-0 [4] = assay: Anticancer activity against human 786-0 cells assessed as cell growth at 10 uM after 48 hrs by sulforhodamine B assay relative to control; conditions: 786-0, 48 h, read-out: Activity; outline: as §1
SNB-19 = assay: Anticancer activity against human SNB19 cells assessed as cell growth at 10 uM after 48 hrs by sulforhodamine B assay relative to control; conditions: SNB-19, 48 h, read-out: Activity; outline: as §1

SMILES	growth at 10 µM (OVCAR-8)	growth at 10 µM (UACC-62)	growth at 10 µM (HL-60(TB))	growth at 10 µM (OVCAR-3)	growth at 10 µM (OVCAR-4)	growth at 10 µM (SF-268)	growth at 10 µM (HCT-15)	growth at 10 µM (HCC 2998)	growth at 10 µM (NCI-H460)	growth at 10 µM (SK-MEL-2)	growth at 10 µM (NCI/ADR-RES)	growth at 10 µM (K562 [2])	growth at 10 µM (T47D)	growth at 10 µM (A498)	growth at 10 µM (SR)	growth at 10 µM (UO-31)	growth at 10 µM (MOLT-4)	growth at 10 µM (Hs-578T)	growth at 10 µM (CCRF-CEM)	growth at 10 µM (ACHN)	further results
C=C1CC[C@@H]2[C@](C)(COC(C)=O)[C@H](OC(C)=O)CC[C@@]2(C)[C@H]1CC(Nc1ccc(S(=O)(=O)Nc2ncccn2)cc1)C1=CCOC1=O (some centres undefined)	3.81%	3.93%	-17.2%	-80.6%	42.7%	18.3%	-51.4%	32%	18.1%	41.9%	16.1%	4.6%	42.3%	79%	-4.43%	-17.9%	-8.69%	51.2%	-26.2%	-56.1%	GI50 (EKVX): 8.18 µM; TGI (EKVX): 20.6 µM; CC50 (EKVX): 45.6 µM; GI50 (786-0 [1]): 1.77 µM; LC50 (concentration giving net 50% loss of initial cells) (786-0 [1]): 6.51 µM; TGI (786-0 [1]): 3.39 µM; GI50 (K562 [3]): 1.73 µM; TGI (K562 [3]): 11.7 µM; CC50 (K562 [3]): > 100 µM; growth at 10 µM (UACC-257): 16.6%; growth at 10 µM (BT-549): -32%; growth at 10 µM (SNB-75): 25.6%; growth at 10 µM (SK-OV-3): 84.7%; growth at 10 µM (TK-10): 35.1%; growth at 10 µM (786-0 [4]): -10.1%; growth at 10 µM (SNB-19): 36.7%
C=C1CC[C@@H]2[C@](C)(COC(C)=O)[C@H](OC(C)=O)CC[C@@]2(C)[C@H]1CC(Nc1ccc(S(=O)(=O)Nc2nc(C)cc(C)n2)cc1)C1=CCOC1=O (some centres undefined)	62%	32.9%	21.7%	44.8%	65%	93.3%	49.2%	100%	90.3%	88.5%	66.7%	19.1%	68.8%	85.3%	22.2%	71.2%	24.6%	99.8%	2.96%	71.6%	growth at 10 µM (UACC-257): 67.9%; growth at 10 µM (BT-549): 71.9%; growth at 10 µM (SNB-75): 44.6%; growth at 10 µM (SK-OV-3): 112%; growth at 10 µM (TK-10): 111%; growth at 10 µM (786-0 [4]): 103%; growth at 10 µM (SNB-19): 100%
C=C1CC[C@@H]2[C@](C)(COC(C)=O)[C@H](OC(C)=O)CC[C@@]2(C)[C@H]1CC(Nc1ccc(S(=O)(=O)Nc2nccc(C)n2)cc1)C1=CCOC1=O (some centres undefined)	10.5%	24.2%	-17.3%	-45%	32.3%	43.2%	-42%	68.2%	46.9%	40.1%	20.9%	3.62%	69.1%	96.8%	0.79%	33.4%	-1.85%	68.6%	-19.2%	-37.2%	GI50 (EKVX): 13.9 µM; TGI (EKVX): 27.1 µM; CC50 (EKVX): 52.7 µM; GI50 (786-0 [1]): 2.27 µM; LC50 (concentration giving net 50% loss of initial cells) (786-0 [1]): 13.8 µM; TGI (786-0 [1]): 5.06 µM; GI50 (K562 [3]): 2.97 µM; TGI (K562 [3]): 21.7 µM; CC50 (K562 [3]): > 100 µM; growth at 10 µM (UACC-257): 48.5%; growth at 10 µM (BT-549): -2.66%; growth at 10 µM (SNB-75): 9.66%; growth at 10 µM (SK-OV-3): 101%; growth at 10 µM (TK-10): 83%; growth at 10 µM (786-0 [4]): 32.5%; growth at 10 µM (SNB-19): 53.6%
